ChEMBL document CHEMBL4837193 (Eur J Med Chem, 2021)
Active and inactive are the calls of the source. The calls are words filed in the database; no cut-off is given here.

Tests used:
HepG2 = assay: Antiproliferative activity against human HepG2 cells assessed as cell growth inhibition after 48 hrs by MTT assay; format: functional, cell-based; conditions: HepG2, 48 h
Outline: (§1)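 Cells grown at 37 °C with CO2 in RPMI-1640 or DMEM plus 10% FBS. Seeded at 2 × 10³ per well, attached 24 h, then medium changed. Compound exposure 48 h at 37 °C, DMSO 0.1% as vehicle. MTT added and incubated a further 4 h. Crystals dissolved, absorbance read at 570 nm. IC50 from curve fitting, mean ± SD of three independent experiments.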

HeLa [1] = assay: Induction of apoptosis in human HeLa cells assessed as late apoptotic cells at 120 nM after 24 hrs by AnnexinV/PI-staining based flow cytometry (reference value: 0.884 %)
HeLa [2] = assay: Cell cycle arrest in human HeLa cells assessed as increase in cells accumulation at G0/G1 phase at 120 nM measured after 24 hrs by propidium iodide staining based flow cytometric analysis (reference value: 67.22 %); format: functional
HeLa [3] = assay: Induction of apoptosis in human HeLa cells assessed as necrotic cells at 60 nM after 24 hrs by AnnexinV/PI-staining based flow cytometry (reference value: 0.093 %)
HeLa [4] = assay: Induction of apoptosis in human HeLa cells assessed as necrotic cells at 120 nM after 24 hrs by AnnexinV/PI-staining based flow cytometry (reference value: 0.093 %)
HeLa [5] = assay: Induction of apoptosis in human HeLa cells assessed as necrotic cells at 30 nM after 24 hrs by AnnexinV/PI-staining based flow cytometry (reference value: 0.093 %)
HeLa [6] = assay: Induction of apoptosis in human HeLa cells assessed as early apoptotic cells at 120 nM after 24 hrs by AnnexinV/PI-staining based flow cytometry (reference value: 2.87%)
HeLa [7] = assay: Induction of apoptosis in human HeLa cells assessed as early apoptotic cells at 60 nM after 24 hrs by AnnexinV/PI-staining based flow cytometry (reference value: 2.87%)
HeLa [8] = assay: Induction of cell cycle arrest in human Hela cells assessed as decrease in cdc2 expression measured after 24 hrs by Western blot analysis relative to control; format: functional, cell-based; conditions: dose 30-120 nM
Outline: (§2)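 HeLa cells treated as for cell-cycle analysis (30, 60, 120 nM, 24 h), then lysed and protein quantified. Lysates boiled 5 min, run on SDS-PAGE and transferred to PVDF. Membranes blocked in 5% skim milk 1 h at RT, primary antibodies overnight at 4 °C, β-actin/GAPDH as loading controls. Secondary antibody 1:4000 for 2 h at RT. Mean ± SD of three independent experiments.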

HeLa [9] = assay: Cell cycle arrest in human HeLa cells assessed as increase in cells accumulation at G2/M phase at 30 nM measured after 24 hrs by propidium iodide staining based flow cytometric analysis (reference value: 12.49 %); format: functional
Tubulin (Homo sapiens) [10] = target: T1, Tubulin (Homo sapiens) (UniProt P68371+Q9H4B7+P0DPH7+P68366+Q13509+Q71U36+P04350+Q3ZCM7+P07437+P68363+Q9BQE3+Q6PEY2+Q13885+Q9BVA1+Q9BUF5); assay: Inhibition of […]colchicine binding to tubulin (unknown origin) at 4 uM incubated for 45 mins by fluorescence assay relative to control; format: protein-complex assay
Outline: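 Tubulin (4 µM) preincubated 45 min at 37 °C with test agent (20–80 µM), then colchicine (4 µM) added. After a further 45 min at 37 °C, fluorescence read at excitation 340 nm and emission 435 nm, with buffer blank subtracted.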

HeLa [11] = assay: Cell cycle arrest in human HeLa cells assessed as increase in cells accumulation at S phase at 60 nM measured after 24 hrs by propidium iodide staining based flow cytometric analysis (reference value: 20.29 %); format: functional
HeLa [12] = assay: Antiproliferative activity against human HeLa cells assessed as cell growth inhibition after 48 hrs by MTT assay; format: functional, cell-based; outline: as §1
T47D = assay: Antiproliferative activity against human T47D cells assessed as cell growth inhibition after 48 hrs by MTT assay; format: functional, cell-based
HeLa [13] = assay: Induction of apoptosis in human HeLa cells assessed as early apoptotic cells at 30 nM after 24 hrs by AnnexinV/PI-staining based flow cytometry (reference value: 2.87%)
HEK293 = assay: Antiproliferative activity against human HEK293 cells assessed as cell growth inhibition after 48 hrs by MTT assay; format: cell-based; conditions: HEK293, 48 h; outline: as §1
HeLa [14] = assay: Induction of apoptosis in human HeLa cells assessed as increase in cleaved PARP level incubated for 24 hrs by Western blot analysis; format: functional, cell-based; outline: as §2
HeLa [15] = assay: Cell cycle arrest in human HeLa cells assessed as increase in cells accumulation at G2/M phase at 60 nM measured after 24 hrs by propidium iodide staining based flow cytometric analysis (reference value: 12.49 %); format: functional
HeLa [16] = assay: Induction of apoptosis in human HeLa cells assessed as effect on Bax level incubated for 24 hrs by Western blot analysis; format: functional, cell-based; outline: as §2
HCT-116 = assay: Antiproliferative activity against human HCT-116 cells assessed as cell growth inhibition after 48 hrs by MTT assay; format: functional, cell-based; conditions: HCT-116, 48 h; outline: as §1
A549 = assay: Antiproliferative activity against human A549 cells assessed as cell growth inhibition after 48 hrs by MTT assay; format: functional, cell-based; conditions: A549, 48 h; outline: as §1
HeLa [17] = assay: Induction of apoptosis in human HeLa cells assessed as late apoptotic cells at 30 nM after 24 hrs by AnnexinV/PI-staining based flow cytometry (reference value: 0.884 %)
HeLa [18] = assay: Cell cycle arrest in human HeLa cells assessed as increase in cells accumulation at S phase at 120 nM measured after 24 hrs by propidium iodide staining based flow cytometric analysis (reference value: 20.29 %); format: functional
HeLa [19] = assay: Cell cycle arrest in human HeLa cells assessed as increase in cells accumulation at S phase at 30 nM measured after 24 hrs by propidium iodide staining based flow cytometric analysis (reference value: 20.29 %); format: functional
Tubulin (Homo sapiens) [20] = target: T1, Tubulin (Homo sapiens); assay: Inhibition of tubulin polymerization (unknown origin) at 10 uM measured after 30 mins every 1 min for 20 mins by spectrophotometric method; format: protein-complex assay
Outline: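 Tubulin at 2 mg/mL in PEM buffer (100 mM PIPES pH 6.9, 1 mM MgCl2, 1 mM EGTA, 5% glycerol) preincubated on ice with compound or DMSO, then GTP added. After 0.5 h, A340 read every 1 min for 20 min at 37 °C. Plateau values used. Single-point inhibition at 10 µM; IC50 is the concentration halving polymerization at 20 min, mean ± SD of three experiments.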

HeLa [21] = assay: Cell cycle arrest in human HeLa cells assessed as increase in cells accumulation at G0/G1 phase at 60 nM measured after 24 hrs by propidium iodide staining based flow cytometric analysis (reference value: 49.85 %); format: functional
HeLa [22] = assay: Induction of apoptosis in human HeLa cells assessed as late apoptotic cells at 60 nM after 24 hrs by AnnexinV/PI-staining based flow cytometry (reference value: 0.884 %)
HT-29 = assay: Antiproliferative activity against human HT29 cells assessed as cell growth inhibition after 48 hrs by MTT assay; format: functional, cell-based; conditions: HT-29, 48 h
HeLa [23] = assay: Cell cycle arrest in human HeLa cells assessed as increase in cells accumulation at G0/G1 phase at 30 nM measured after 24 hrs by propidium iodide staining based flow cytometric analysis (reference value: 67.22 %); format: functional
HeLa [24] = assay: Cell cycle arrest in human HeLa cells assessed as increase in cells accumulation at G2/M phase at 120 nM measured after 24 hrs by propidium iodide staining based flow cytometric analysis (reference value: 12.49 %); format: functional
Tubulin = assay: Inhibition of tubulin polymerization (unknown origin) measured afer 30 mins every 1 min for 20 mins by spectrophotometric method; format: protein-complex assay, Homo sapiens
Outline: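 Tubulin at 2 mg/mL in PEM buffer (100 mM PIPES pH 6.9, 1 mM MgCl2, 1 mM EGTA, 5% glycerol) preincubated on ice with compound or DMSO, then GTP added. After 0.5 h, A340 read every 1 min for 20 min at 37 °C. Plateau values used.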

HeLa [25] = assay: Induction of cell cycle arrest in human Hela cells assessed as increase in cyclin B1 expression measured after 24 hrs by Western blot analysis relative to control; format: functional, cell-based; conditions: dose 30-120 nM; outline: as §2

COc1ccc(-c2nc3nccc(-c4cc(OC)c(OC)c(OC)c4)n3n2)cc1O
IC50 (HepG2): 14.7 µM | Activity (HeLa [1]): 19.3% | Activity (HeLa [2]): 29.01% | Activity (HeLa [3]): 1.07% | Activity (HeLa [4]): 2.37% | Activity (HeLa [5]): 0.329% | Activity (HeLa [6]): 14.3% | Activity (HeLa [7]): 10.5% | Activity (HeLa [8]): Active | Activity (HeLa [9]): 16.18% | inhibition (Tubulin (Homo sapiens) [10]): Dose-Dependent Effect | Activity (HeLa [11]): 27.84% | IC50 (HeLa [12]): 0.06 µM | IC50 (T47D): 3.49 µM | Activity (HeLa [13]): 8.5% | IC50 (HEK293): > 100 µM | Activity (HeLa [14]): Active | Activity (HeLa [15]): 22.81% | Activity (HeLa [16]): inactive | IC50 (HCT-116): 18.4 µM | IC50 (A549): 6.05 µM | Activity (HeLa [17]): 5.61% | Activity (HeLa [18]): 24.67% | Activity (HeLa [19]): 17.79% | inhibition (Tubulin (Homo sapiens) [20]): 94% | Activity (HeLa [21]): 49.85% | Activity (HeLa [22]): 8.85% | IC50 (HT-29): 0.24 µM | Activity (HeLa [23]): 66.03% | Activity (HeLa [24]): 46.82% | IC50 (Tubulin): 1.3 µM | Activity (HeLa [25]): Dose-Dependent Effect
